Activity calls are given as the source filed them. The rule behind the calls is not given here.
Columns and labels:
[1] = system: MCF7; assay: Antiproliferative activity against human MCF7 cells after 72 hrs by MTT assay; format: functional, cell-based; settings: MCF7, 72 h
Outline: (§1)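 Cells grown in DMEM with 10% FBS, penicillin G and streptomycin. 8 × 10³ cells per well, incubated overnight at 37 °C in 5% CO₂, then exposed to graded compound concentrations (from 10 mM DMSO stocks) in triplicate for 72 h. Viability measured by MTT. IC50 taken from dose-response curves, given as mean ± SE of at least three independent experiments run in triplicate.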

[2] = system: RS4-11; assay: Antiproliferative activity against human RS4:11 cells after 72 hrs by MTT assay; format: functional, cell-based; settings: RS4-11, 72 h
[3] = system: HL-60; assay: Antiproliferative activity against human HL60 cells after 72 hrs by MTT assay; format: functional, cell-based; settings: HL-60, 72 h
[4] = system: HeLa; assay: Antiproliferative activity against human HeLa cells after 72 hrs by MTT assay; format: functional, cell-based; outline: as §1
[5] = system: Jurkat; assay: Antiproliferative activity against human Jurkat cells after 72 hrs by MTT assay; format: functional, cell-based
Outline: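 Cells exposed to graded compound concentrations (from 10 mM DMSO stocks) in triplicate for 72 h at 37 °C. Viability measured by MTT. IC50 taken from dose-response curves, given as mean ± SE of at least three independent experiments run in triplicate.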

[6] = system: HT-29; assay: Antiproliferative activity against human HT-29 cells after 72 hrs by MTT assay; format: functional, cell-based; settings: HT-29, 72 h; outline: as §1
[7] = system: CCRF-CEM; assay: Antiproliferative activity against human CCRF-CEM cells after 72 hrs by MTT assay; format: functional, cell-based
[8] = target: T1, Serine/threonine-protein kinase Nek2 (Homo sapiens) (UniProt P51955); assay: Inhibition of recombinant human full-length N-terminal GST-tagged NEK2 expressed in baculovirus infected Sf9 insect cells at 1 uM using MBP as substrate after 30 mins by ADP-Glo reagent based luminescence assay
T1 sequence (whole entry): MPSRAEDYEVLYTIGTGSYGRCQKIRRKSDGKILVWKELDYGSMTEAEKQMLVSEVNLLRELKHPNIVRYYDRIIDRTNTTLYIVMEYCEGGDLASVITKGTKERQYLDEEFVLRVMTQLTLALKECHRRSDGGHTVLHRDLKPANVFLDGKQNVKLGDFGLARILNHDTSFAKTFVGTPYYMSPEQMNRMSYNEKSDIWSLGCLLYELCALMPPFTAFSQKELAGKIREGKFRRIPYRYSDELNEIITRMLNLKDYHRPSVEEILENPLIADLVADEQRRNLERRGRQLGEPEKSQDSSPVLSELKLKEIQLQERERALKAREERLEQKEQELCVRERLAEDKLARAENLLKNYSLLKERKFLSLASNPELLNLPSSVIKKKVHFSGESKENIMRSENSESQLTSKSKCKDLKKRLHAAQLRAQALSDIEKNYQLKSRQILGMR
Outline: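 Nek2 activity measured with the bioluminescent ADP-Glo kinase assay, compounds at 1 µM final concentration. Percentage inhibition given as means ± SEM of two independent experiments performed in duplicate.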

[9] = system: Jurkat; assay: Induction of GSH depletion in human Jurkat cells at 0.5 to 10 uM after 30 mins by CMFDA-probe based flow cytometry; format: functional, cell-based; settings: in the assay text read “after 12 to 24 hrs” for “after 30 mins”
Outline: (§2)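 Cells treated with compound for 12–24 h, harvested, then loaded with 5 µM CMFDA at 37 °C for 30 min. GSH-dependent fluorescence measured by flow cytometry. Means ± S.E.M. of three independent experiments.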

[10] = system: HeLa; assay: Induction of GSH depletion in human HeLa cells at 0.5 to 10 uM after 30 mins by CMFDA-probe based flow cytometry; format: functional, cell-based; settings: in the assay text read “after 12 to 24 hrs” for “after 30 mins”; outline: as §2
[11] = system: HeLa; assay: Antiproliferative activity against human HeLa cells at 1 uM after 48 hrs in presence of 100 uM NAC by annexin-V staining based assay; format: functional, cell-based
Outline: (§3)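 HeLa cells treated with compound at 1.0 µM for 48 h together with 100 µM N-acetyl-L-cysteine or DL-α-tocopherol acetate. Cell death measured by annexin-V assay with flow cytometry. Means ± S.E.M. of three independent experiments.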

[12] = system: Jurkat; assay: Induction of mitochondrial membrane depolarization in human Jurkat cells at 10 to 100 nM after 12 to 24 hrs JC-1 staining based flow cytometry; format: functional, cell-based
Outline: (§4)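 Cells treated at the indicated concentrations for the indicated times (12 and 24 h). Stained with JC-1 and analyzed by flow cytometry for dissipation of mitochondrial membrane potential.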

[13] = system: Jurkat; assay: Induction of apoptosis in human Jurkat cells at 100 nM after 24 to 48 hrs by annexin-V/FITC propidium iodide staining based flow cytometry; format: functional, cell-based
Outline: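 Cells treated with compound at the indicated concentrations for 24 or 48 h, then double-stained with annexin V-FITC and PI. Phosphatidylserine exposure measured by flow cytometry. Means ± SEM of three independent experiments.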

[14] = system: HeLa; assay: Antiproliferative activity against human HeLa cells at 1 uM after 48 hrs in presence of 100 uM TOC by annexin-V staining based assay; format: functional, cell-based; outline: as §3
[15] = system: HeLa; assay: Induction of apoptosis in human HeLa cells assessed as cleaved caspase-9 expression at 0.5 to 1 uM after 24 hrs by Western blot analysis; format: functional, cell-based
Outline: (§5)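 HeLa cells treated for 24 h and washed in ice-cold PBS. Cells lysed on ice for 30 min and lysate cleared at 15000 x g. 10 μg protein resolved by SDS-PAGE (7.5–15%) and blotted. Membranes blocked with 3% BSA, probed with antibodies to caspase-9 or γH2AX, detected by ECL. Bands quantified and normalized to β-actin, mean±SD of two gels.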

[16] = system: PBL; assay: Cytotoxicity against PHA-stimulated human PBL assessed as reduction in cell viability after 72 hrs by MTT assay; format: cell-based
Outline: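 PBL isolated from healthy donors' buffy coats by density-gradient centrifugation and held overnight in RPMI-1640 with 10% FBS. Non-adherent cells resuspended at 5 × 10⁵ cells/mL with 2.5 μg/mL PHA and given graded compound concentrations. Viability read by MTT after 72 h. IC50 reported as mean ± SEM of two separate experiments.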

[17] = system: PBL; assay: Cytotoxicity against resting human PBL assessed as reduction in cell viability after 72 hrs by MTT assay; format: cell-based
Outline: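 PBL isolated from healthy donors' buffy coats by density-gradient centrifugation and held overnight in RPMI-1640 with 10% FBS. Non-adherent cells without PHA resuspended at 5 × 10⁵ cells/mL and treated for 72 h. Viability read by MTT. IC50 reported as mean ± SEM of two separate experiments.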

[18] = system: HeLa; assay: Induction of DNA damage in human HeLa cells assessed as increase in gamma-H2AX level at 0.5 to 1 uM after 24 hrs by Western blot analysis; format: functional, cell-based; outline: as §5
[19] = system: HeLa; assay: Cell cycle arrest in human HeLa cells assessed as decrease in G1 phase at 1 uM after 24 hrs by propidium iodide staining based flow cytometry; format: functional; design: scale not given: the % may be the effect or the level left
Outline: (§6)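 5 × 10⁵ HeLa cells treated for 24 h at the indicated concentrations, then fixed in ice-cold 70% ethanol. Lysis buffer with RNase A and 0.1% Triton X-100 applied, cells stained with PI, and DNA content read by flow cytometry to give percentage of cells in each phase.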

[20] = system: HeLa; assay: Induction of mitochondrial membrane depolarization in human HeLa cells at 0.5 to 1 uM after 12 to 24 hrs JC-1 staining based flow cytometry; format: functional, cell-based; outline: as §4
[21] = system: HeLa; assay: Cell cycle arrest in human HeLa cells assessed as decrease in G1 phase at 0.5 to 1 uM after 24 hrs by propidium iodide staining based flow cytometry; format: functional; outline: as §6

Row | Structure (SMILES) | IC50 [1] [nM] | IC50 [2] [nM] | IC50 [3] [nM] | IC50 [4] [nM] | IC50 [5] [nM] | IC50 [6] [nM] | IC50 [7] [nM] | inhibition [8] [%] | other results
1 | C=C(Br)C(=O)Nc1ccc2c(c1)/C(=C\c1ccsc1)C(=O)N2 | 2100 | 190 | 770 | 2600 | 56 | 310 | 6 | 5 to 20 | –
2 | C=C(Br)C(=O)Nc1ccc2c(c1)/C(=C/c1ccc[nH]1)C(=O)N2 | 700 | 1 | 140 | 500 | 110 | 800 | 3 | 50 | Activity [9]: Active; Activity [10]: Active; Activity [11]: Active; Activity [12]: Active; Activity [13]: Active; Activity [14]: inactive; Activity [15]: Active; IC50 [16]: 830 to 850 nM; IC50 [17]: 1500 nM; Activity [18]: Active; Activity [19]: 20%; Activity [20]: Active
3 | C=C(Br)C(=O)Nc1ccc2c(c1)/C(=C/c1ccc(C)s1)C(=O)N2 | 3000 | 50 | 24 | 1600 | 360 | 560 | 9 | 5 to 20 | –
4 | C=C(Br)C(=O)Nc1ccc2c(c1)/C(=C/c1cccs1)C(=O)N2 | 1700 | 2 | 230 | 1700 | 210 | 240 | 35 | 5 to 20 | –
5 | C=C(Br)C(=O)Nc1ccc2c(c1)/C(=C/c1sccc1C)C(=O)N2 | 2600 | 0.4 | 13 | 420 | 30 | 1200 | 0.5 | 5 to 20 | –
6 | C=C(Br)C(=O)Nc1ccc2c(c1)CC(=O)N2 | 3300 | 220 | 350 | 4500 | 1100 | 4400 | 220 | 5 to 20 | –
7 | C=C(Br)C(=O)Nc1ccc2c(c1)/C(=C/c1ccsc1)C(=O)N2 | 2800 | 190 | 350 | 3500 | 190 | 600 | 4 | 5 to 20 | –
8 | Nc1ccc2c(c1)C(=Cc1ccsc1)C(=O)N2 | – | > 10000 | – | – | – | – | > 10000 | – | –
9 | C#CC(=O)Nc1ccc2c(c1)/C(=C/c1ccc[nH]1)C(=O)N2 | 3700 | 70 | 5800 | 4400 | 340 | 2300 | 50 | 5 to 20 | Activity [21]: inactive
10 | C=C(Br)C(=O)Nc1ccc2c(c1)/C(=C\c1cccs1)C(=O)N2 | 2300 | 30 | 15 | 1800 | 16 | 5500 | 10 | 5 to 20 | –
11 | C=C(Br)C(=O)Nc1ccc2c(c1)/C(=C\c1ccc(C)s1)C(=O)N2 | 4400 | 20 | 12 | 2000 | 150 | 300 | 1 | 5 to 20 | –
12 | C=C(Br)C(=O)Nc1ccc2c(c1)/C(=C\c1sccc1C)C(=O)N2 | 2300 | 4 | 39 | 450 | 40 | 330 | 0.9 | 5 to 20 | Activity [9]: Active; Activity [10]: Active; Activity [11]: Active; Activity [12]: Active; Activity [13]: Active; Activity [14]: inactive; Activity [15]: Active; IC50 [16]: 1220 nM; IC50 [17]: 450 nM; Activity [18]: Active; Activity [19]: 20%; Activity [20]: Active

From ChEMBL document CHEMBL4033640, “Design, synthesis and biological evaluation of 3-substituted-2-oxindole hybrid derivatives as novel anticancer agents” (Eur J Med Chem, 2017)
